The list is not random: actives were taken first. Their share in the collection is about 2.4%.
697 NFkB inh: inhibitors of PMA/ionomycin-induced NF-kB reporter, 697 cells, primary screen, B-cell NF-kB inhibitor project, cell-based, luminescence, uHTS; inhibition, % at 4 µM; 0.33% of 330,000 active; 697 B-cell NF-kB luciferase reporter, 16 h; AID 435022, 2010; in the data active means inhibition above about 35%
NR2E3 ag-1: inhibitors of NR2E3-RetCOR corepressor binding, primary screen, NR2E3 agonist project, biochemical, TR-FRET, GST-NR2E3, biotin-RetCOR; Photoreceptor-specific nuclear receptor (Homo sapiens), Q9Y5X4; 1536-well; inhibition of corepressor binding, % at 4.78 µM; 0.12% of 320,000 active;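 active means percent inhibition above the cutoff of mean plus 3 SD of all tested compounds, set per screening campaign, cut at about 20% in these data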;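 further: 0% = DMSO wells and 100% = biotin wells as full block of FRET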
Target sequence (Q9Y5X4 whole entry, looked up): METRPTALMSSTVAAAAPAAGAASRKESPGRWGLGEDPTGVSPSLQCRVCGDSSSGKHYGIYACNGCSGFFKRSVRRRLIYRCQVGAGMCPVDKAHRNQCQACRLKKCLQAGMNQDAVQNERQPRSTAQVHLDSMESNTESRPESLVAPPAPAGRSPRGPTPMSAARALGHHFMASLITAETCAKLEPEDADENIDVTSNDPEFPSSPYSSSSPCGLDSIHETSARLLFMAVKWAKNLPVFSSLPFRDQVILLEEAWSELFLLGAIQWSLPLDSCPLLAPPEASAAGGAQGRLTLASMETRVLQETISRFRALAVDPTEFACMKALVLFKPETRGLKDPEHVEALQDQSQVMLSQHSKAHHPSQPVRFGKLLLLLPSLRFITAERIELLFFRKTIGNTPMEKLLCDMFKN
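Material: NR2E3–RetCOR corepressor complex | Quantity: 1.35 nM GST-tagged NR2E3 final | Schedule: 5 h at 4 °C | Replication: Singlicate compound wells | Reagent: RetCOR corepressor, biotinylated, 7 nM | Controls: Biotin wells as high control, 0.6% DMSO wells as low control | Signal: TR-FRET, Eu(K)-anti-GST donor, streptavidin-D2 acceptor, ex 340, em 617/671 nm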
NR2E3 ag-2: NR2E3 agonists in two-hybrid cells, primary screen, cell-based, luminescence, CHO-S, Gal4-NCOR/VP16-NR2E3; Photoreceptor-specific nuclear receptor (Homo sapiens), Q9Y5X4; luciferase; inhibition of corepressor binding, % at 3.98 µM; 0.35% of 360,000 active; AID 602229, 2012;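 active means inhibition above the mean of all tested compounds plus 3 SD, cut at about 70% in these data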;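 further: 0% = DMSO with NR2E3 transfected cells and 100% = cells lacking NR2E3 construct; higher means lower luciferase signal from less NR2E3 corepressor binding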
MPTP inh: mitochondrial permeability transition pore inhibitors, primary screen, biochemical, isolated mouse mitochondria, absorbance | Ca2+ swelling absorbance, 30 min | inhibition, % at 10 µM | 1.4% of 360,000 active | AID 602449, 2012;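 active means inhibition of 50% or more, scaled per plate between neutral and stimulator controls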;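 further: 0% = DMSO wells given calcium and 100% = 1 mM EGTA wells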
aDG glyco act: activators of alpha-DG glycosylation, primary screen, uHTS, Pro5-aDG cells, AlphaScreen; AID 624168, 2012; activation, % at 10 µM; alpha-DG glycosylation AlphaScreen (IIH6); 0% Pro5, 100% B10-LARGE cell signal; 0.22% of 360,000 active;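 active means activation of at least 8% versus controls, or a plate z-score of at least 8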;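 further: Pro5 are CHO cells carrying HIG-tagged alpha-DG that lacks glycosylation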
Jurkat NFkB inh: inhibitors of induced NF-kB luciferase reporter, primary screen, TCR NF-kB activation inhibitor project, cell-based, luminescence, uHTS | Jurkat, PMA/ionomycin-induced NF-kB luciferase reporter | inhibition, % at 4 µM | 0.53% of 330,000 active | AID 435003, 2010; in the data active means inhibition above about 50%
NR2E3 ag conf: NR2E3 agonist confirmation in cells, cell-based, luminescence, CHO-S two-hybrid | shares compounds with NR2E3 ag-2 | CHO-S mammalian two-hybrid NR2E3-NCOR, luciferase luminescence | 51% of 2,300 active | inhibition, % at 3.98 µM;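 active means average inhibition above a cutoff equal to the mean inhibition of all tested compounds plus one SD, cut at about 70% in these data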;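 further: 0% = DMSO in NR2E3 cells and 100% = DMSO in cells lacking NR2E3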
GAL4-VP16 luc: GAL4-VP16 reporter modulators, confirmation, counter-screen for NR2E3 agonist project, cell-based, luminescence, CHO-S, high throughput. CHO-S GAL4-VP16 luciferase reporter. inhibition, % at 3.98 µM. shares compounds with NR2E3 ag-2. 29% of 2,300 active;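 active means mean inhibition above a cutoff equal to the average over all tested compounds plus one standard deviation, cut at about 70% in these data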;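 further: luciferase from a UAS reporter driven by GAL4-VP16 transactivation; 0% = DMSO with VP16-transfected cells and 100% = DMSO with cells lacking VP16; higher means less reporter light so more repression of VP16 activity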
MPTP counter: fluorescence retest of MPTP screen hits in isolated mitochondria, single concentration | shares compounds with MPTP inh | membrane potential, Rhodamine 123 fluorescence | inhibition, % at 10 µM | 78% of 5,000 active; in the data active means inhibition above about 22%;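 further: 0% = DMSO vehicle and 100% = positive control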
Active calls of the source: *; · = no result shown.

SMILES | 697 NFkB inh | NR2E3 ag-1 | NR2E3 ag-2 | MPTP inh | aDG glyco act | Jurkat NFkB inh | NR2E3 ag conf | GAL4-VP16 luc | MPTP counter
CC(Sc1nc(N)cc(=O)[nH]1)C(=O)Nc1sc2c(c1C#N)CCCC2 (stereo unspecified) | -34 | 1 | 51 | 76* | 0 | 4 | 61 | 61 | 94*
CC1C(=O)N2CCCc3cc(NC(=O)COc4ccccc4)cc1c32 (stereo unspecified) | 3 | -1 | -5 | -1 | 0 | 6 | · | · | ·
COC(=O)c1ccc(NC(=S)NC(=O)C2CCC2)cc1 | -27 | -1 | -17 | 1 | 0 | 14 | · | · | ·
COC(=O)c1ccc(NC(=O)Nc2ccccc2C)cc1 | 0 | 1 | -16 | 0 | 1 | -28 | · | · | ·
C=C(C)COc1ccc(-c2ncncc2-c2ccc(Br)cc2)c(O)c1 | -3 | -3 | -6 | -1 | 0 | 8 | · | · | ·
CC1C/C(=C\c2ccccc2[N+](=O)[O-])c2nc3ccccc3c(C(=O)O)c2C1 (stereo unspecified) | 3 | 2 | -5 | 2 | 0 | -5 | · | · | ·
Cc1nc2cc(NCc3nc4ccccc4n3Cc3ccccc3)ccc2n1C | -247 | 1 | 59 | -5 | 0 | -39 | -109 | -122 | ·
CC(=O)N1CCN(C(=O)c2ccc(Cl)c(S(=O)(=O)N3CC(C)OC(C)C3)c2)CC1 (stereo unspecified) | 6 | · | 49 | 0 | 1 | 12 | 0 | 4 | ·
O=C(C1CC1)N1CCc2cc(S(=O)(=O)NCCC3=CCCCC3)ccc21 | -16 | -1 | 59 | 62* | 0 | -3 | 57 | 47 | 46*
COc1ccc(-c2coc3c(C(=O)NCc4ccc(OC)c(OC)c4)cccc23)c(C)c1 | · | · | 91* | 98* | 5 | · | 95* | 82* | 102*
Cc1ccccc1S(=O)(=O)N1[C@@H](c2ccc(Br)cc2)C(C(=O)O)=CC[C@H]1c1ccc(Cl)cc1 | 7 | · | 79* | -1 | 0 | 0 | 38 | 14 | ·
CC1Sc2ccc(S(=O)(=O)N3CCC(C(=O)Nc4cccc(Cl)c4)CC3)cc2NC1=O (stereo unspecified) | 0 | -2 | 49 | 78* | 0 | 10 | 65 | 54 | 85*
Nc1ccc2c(c1)C(=O)c1ccccc1-2 | 19 | -11 | -12 | 3 | 0 | -21 | · | · | ·
COc1cccc(C(C)(O)c2nc(-c3ccc(N(C)C)cc3)cs2)c1 (stereo unspecified) | · | · | 73* | 99* | 1 | · | 83* | 60 | 91*
O=[N+]([O-])c1ccc(NC(=S)NCCc2ccc(Cl)cc2)cc1 | -4 | 1 | 69 | 88* | 0 | 20 | 96* | 88* | 85*
CC(C)(C)OC(=O)N1Cc2ccccc2C[C@H]1C(=O)NCC(=O)Nc1ccc2c(c1)OCCO2 | -25 | -2 | 59 | -2 | 0 | 29 | 27 | 8 | ·
COc1ccccc1/C=C/CN1CCC(n2nccc2NC(=O)CCc2ccccc2)CC1 | 1 | -4 | 65 | 74* | 2 | 21 | 56 | 51 | 109*
COc1ccc(OC)c(-c2csc(NC(=O)Cc3cc(OC)c(OC)c(OC)c3)n2)c1 | -19 | -2 | 54 | 4 | 1 | 12 | 26 | 49 | ·
CCCCSc1nc2c([nH]1)c(=S)n(C)c(=O)n2C | · | · | 64 | 0 | 0 | · | 31 | -21 | ·
Cn1c(=O)c2c(ncn2CC(=O)OCC(=O)Nc2ccccc2)n(C)c1=O | 4 | 6 | -8 | -5 | 0 | -14 | · | · | ·
COc1ccc(OC)c(C2C=C(C34CC5CC(CC(C5)C3)C4)NC(=S)N2)c1 (stereo unspecified) | 4 | 4 | 59 | 1 | 4 | -1 | 14 | 11 | ·
Cc1sc2ncnc(N3CCN(S(=O)(=O)c4ccc(F)cc4)CC3)c2c1C | -10 | 2 | 78* | 56* | 1 | 15 | 80* | 74* | 66*
Nc1nonc1C(=O)NCCNCc1cc(Br)ccc1OCc1ccc(F)cc1 | -18 | 3 | 58 | 65* | 6 | 16 | 63 | 59 | 72*
C[C@H](C(=O)O)c1n[nH]c(=O)c2ccccc12 | 8 | -2 | -10 | 0 | 0 | 6 | · | · | ·
CCCCCCCCNc1ncnc2[nH]ncc12 | · | · | 73* | 71* | 4 | · | 84* | 73* | 71*
SMILES | 697 NFkB inh | NR2E3 ag-1 | NR2E3 ag-2 | MPTP inh | aDG glyco act | Jurkat NFkB inh | NR2E3 ag conf | GAL4-VP16 luc | MPTP counter
O=C(Nc1ccc(Cl)cc1)OCCN1CCOCC1 | · | · | -30 | 0 | 0 | · | · | · | ·
N#C/C(=N\Nc1ccc(Cl)cc1)C(=O)c1ccccc1 | -28 | 3 | 99* | 96* | 0 | -8 | 100* | 91* | 83*
CC(C)c1cccc(-c2csc(C(C)(O)c3ccncc3)n2)c1 (stereo unspecified) | · | · | 85* | 95* | 6 | · | 93* | 80* | 89*
COc1cc(/C=C/c2ccc3cccc(O)c3n2)cc(Br)c1OC | -202 | -2 | -131 | 2 | 0 | 7 | · | · | ·
CC(=O)OCC(=O)Nc1ccc([N+](=O)[O-])cc1Cl | 10 | 2 | -21 | 1 | 0 | 16 | · | · | ·
Cc1ccc(NS(=O)(=O)c2ccc(C3CCCCC3)cc2)cc1 | -26 | 0 | 77* | 73* | 2 | 8 | 94* | 70 | 78*
N#Cc1c(NC(=O)CSc2nc(N)cc(=O)[nH]2)sc2c1CCCCCC2 | -59 | 0 | 69 | 83* | 0 | 14 | 36 | 45 | 59*
C/C(=N\Nc1ccc([N+](=O)[O-])cc1)c1ccc(C#N)cc1 | 0 | 1 | 12 | 28 | 0 | 3 | · | · | ·
C=CCSc1nsc(NC(=O)Nc2ccc(F)cc2)n1 | -39 | 4 | 93* | 98* | 0 | -1 | 100* | 88* | 78*
CC(=O)Oc1c(C)cc(Cl)cc1C(=O)Nc1ccc([N+](=O)[O-])cc1Cl | -127 | -1 | 83* | 85* | -1 | -28 | 99* | 73* | 91*

Screening results as filed in PubChem.
